Experimental data taken from ChEMBL document CHEMBL3046036, “Bioactivity of the fungal metabolite (8R,16R)-(-)-pyrenophorin on graminaceous plants” (J Agric Food Chem, 2005).

Tests used:
Settings in all cases: in vivo
[1] = tested on: Hordeum vulgare; test: Effect on chlorophyll content in Hordeum vulgare (barley) assessed as chlorophyll dissipation rate at 20 degC and 12 hr photoperiod at 320 uM relative to control; type: ADME, organism-based
How it was run: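 Leaf sections were treated with 320 µM metabolite and incubated in the dark at 20 °C, with 16 tubes per treatment. Every 12 h, segments from one tube were split into four tubes and extracted in DMSO at 65 °C for 30 min. Extracts were read at A665, tissue was dried at 105 °C and weighed, and chlorophyll was expressed as A665 per g dry weight.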

[2] = tested on: Avena fatua; test: Effect on chlorophyll content in Avena fatua assessed as chlorophyll dissipation rate at 20 degC in the dark at 320 uM relative to control
[3] = tested on: Avena sativa; test: Effect on chlorophyll content in Avena sativa assessed as chlorophyll dissipation rate at 20 degC in the dark at 320 uM relative to control
[4] = tested on: Avena sterilis; test: Effect on chlorophyll content in Avena sterilis assessed as chlorophyll dissipation rate at 20 degC in the dark at 320 uM relative to control
[5] = tested on: Triticum aestivum; test: Effect on chlorophyll content in Triticum aestivum (wheat) assessed as chlorophyll dissipation rate at 20 degC in the dark at 320 uM relative to control

Measured: Activity

C[C@@H]1CC[C@H](O)/C=C/C(=O)O[C@H](C)CC[C@H](O)/C=C/C(=O)O1 [(5S,8R,13S,16R)-(-)-PYRENOPHOROL]
Non-toxic: all assays above
